Screens: PubChem, several laboratories
In the library only some 3.7% were active in any assay of this set; here they are far more common.
Mdm2 ligase inh = MDM2-luciferase reporter signal enhancers, primary screen, MDM2 E3 ligase inhibitor project, cell-based, luminescence, 1536-well. signal enhancement, % at 5 µM. 210,000 tested, 0.11% active. cell-based MDM2 ubiquitination luciferase reporter, 2 h; 0 = plate control, 100 = twice control, blank-subtracted. AID 1230, 2008. E3 ubiquitin-protein ligase Mdm2 (Homo sapiens), Q00987;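 active means signal enhancement of 30% or more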;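 further: luminescence tracks abundance of the self-degrading MDM2-luciferase fusion protein; higher signal means inhibition of MDM2 E3 ligase activity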
Target sequence (Q00987 whole entry, looked up, the tested form may be a part): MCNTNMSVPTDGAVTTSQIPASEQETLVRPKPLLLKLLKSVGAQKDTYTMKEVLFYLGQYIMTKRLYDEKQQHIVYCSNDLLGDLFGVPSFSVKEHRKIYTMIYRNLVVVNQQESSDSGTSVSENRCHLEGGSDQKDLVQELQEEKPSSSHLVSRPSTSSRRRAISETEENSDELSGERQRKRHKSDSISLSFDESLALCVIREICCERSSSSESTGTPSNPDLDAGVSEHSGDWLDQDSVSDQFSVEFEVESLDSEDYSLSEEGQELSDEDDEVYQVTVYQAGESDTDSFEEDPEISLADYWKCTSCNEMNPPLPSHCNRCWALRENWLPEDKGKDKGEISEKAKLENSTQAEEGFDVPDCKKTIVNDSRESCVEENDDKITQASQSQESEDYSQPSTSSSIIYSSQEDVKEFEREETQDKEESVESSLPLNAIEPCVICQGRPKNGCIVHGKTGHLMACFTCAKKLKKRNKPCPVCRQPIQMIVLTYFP
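test system = mammalian cells stably expressing self-ubiquitinating, self-degrading MDM2 E3–luciferase fusion | quantity = 2000 cells/well | incubation = cell settling 4 h, compound treatment 2 h, both 37 °C | signal = luminescence with SteadyLite reagent, 15 min at room temperature | evaluation = % enhancement relative to plate controls after blank subtraction | benchmarks = plate controls and plate blanks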
KCC2 mod = KCC2 cotransporter modulators, thallium flux, primary screen, cell-based, HEK293 KCC2, FluoZin-2 fluorescence, MLSMR; KCC2 cells, thallium flux FluoZin-2 fluorescence; 190,000 tested, 2.2% active; AID 1456, 2008; Solute carrier family 12 member 5 (Homo sapiens), Q9H2X9; B-score of Tl+ flux slope (higher = more flux/activation; lower = inhibition) at 10 µM;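 active means thallium flux slope and its plate-corrected score both differing from the plate sample mean at a set confidence after two filtering rounds, in either direction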;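 further: slope of fluorescence scaled to starting intensity during 10 to 20 s after thallium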
Calpain2 inh = inhibitors of pig calpain II, primary screen, biochemical, fluorogenic peptide substrate, 1536-well; purified calpain II, 30 min; inhibition, % at 16 µM; 220,000 tested, 0.37% active; AID 1236, 2008;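 active means inhibition above about 50%, limit read from the data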
PKD1 kinase inh = inhibitors of human PKD1 kinase, biochemical, fluorescence polarization; Serine/threonine-protein kinase D1 (Homo sapiens), Q15139; PKD1 kinase fluorescence polarization assay; inhibition, % (no concentration beside the values); 200,000 tested, 0.056% active; AID 797, 2007; in the data active means inhibition above about 50%
ROMK primary = ROMK potassium channel modulators, primary screen, cell-based, thallium flux, MLSMR library; Tet-inducible ROMK, thallium flux fluorescence; actives lie on both sides; AID 1918, 2009; 130,000 tested, 2% active; ATP-sensitive inward rectifier potassium channel 1 (Homo sapiens), P48048; B-score at 10 µM;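 active means signal ratio slope over the read window, or its plate-corrected B-score, at least 3 SD from the plate mean, either direction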;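 further: B-score of the F/F0 ratio slope over 7 to 12 s after thallium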
Arbovirus anti = antivirals against arbovirus infection, primary screen, cell-based, full library, 10K replicate subset; arbovirus infection cell-based antiviral screen; inhibition, % at 10 µM; 200,000 tested, 0.37% active; AID 1251, 2008; in the data active means inhibition above about 30%
ROMK retest = ROMK channel modulator hit retest, confirmation, cell-based, thallium flux, duplicate, resupplied hits; shares compounds with ROMK primary; fluorescence ratio; stronger effect = lower value; normalized thallium flux (F/F0 slope) at 10 µM; 3,000 tested, 54% active; AID 1917, 2009;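 active means Flux at 10 µM at least 3 SD below or above vehicle control mean in one or both replicates; inconclusive means no clear call, values can overlap the other calls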
Of the large screens only hits and unclear results are named; the others gave an inactive call (follow-up assays come after a bar, where shown).

O=C(c1ccccc1)c1c[nH]c(C(=O)NNc2cccc(Cl)n2)c1	ROMK primary 2 | ROMK retest inactive
C=C1C(=O)C=C2CN(C(=O)c3ccccc3)[C@@](Cc3ccc(F)cc3)(C(=O)OC)[C@@H]12	ROMK primary -4.4 (no result: Mdm2 ligase inh) | ROMK retest 0.05
O=C(Nc1ccc(Cl)cc1)OCc1cn(-c2ccccc2)nn1	none | ROMK retest inconclusive
CCOc1ccc(C2C(C(=O)/C=C/c3ccco3)=C(O)C(=O)N2CCN2CCOCC2)cc1OC (stereo unspecified)	none
Clc1ccccc1-c1nc2ccccc2c2nc3ccccc3n12	none (no result: ROMK primary)
O=C(N/C(=C\c1ccco1)C(=O)N1CCOCC1)c1ccco1	none (no result: ROMK primary)
O=C(O)c1ccccc1CSc1ncccc1C(=O)O	none
O=C(NCCCOc1cccc(CN2CCCCC2)c1)c1ccc(Cl)c(Cl)c1	ROMK primary -3.47 | ROMK retest 0.0568
O=C(NCc1ccccc1)c1ccc(=O)[nH]n1	none | ROMK retest inactive
CC(C)=NNC(=O)C1=NNC(=O)C1	none (no result: PKD1 kinase inh, Arbovirus anti)
Cc1cc2c(ccc3c2no[n+]3[O-])nn1	ROMK primary 2.7 | ROMK retest inactive
CCNC(=O)NC(=O)CSc1nc2ccccc2n1CCOC	none (no result: ROMK primary)
COc1ccc(NC(=O)c2c(NC(=O)CCC(=O)O)sc(-c3ccccc3)c2C)cc1	none (no result: ROMK primary) | ROMK retest inactive
CC(=O)N1CC=C2C(C#N)=C(N)C(C#N)(C#N)C(CCc3ccccc3)C2C1 (stereo unspecified)	ROMK primary -2.7 | ROMK retest 0.062
COCC1CCCCN1Cc1cn(-c2ccccc2)nc1-c1ccc2c(c1)OCO2 (stereo unspecified)	ROMK primary -3.4 | ROMK retest 0.065
Oc1ccc(Br)cc1C=Nc1cccn2cc(-c3ccccc3)nc12	ROMK primary -10.6 | ROMK retest inconclusive
CCCCN(C(=O)Cn1ncc(Cl)c(Cl)c1=O)c1c(N)n(CC(C)C)c(=O)[nH]c1=O	none (no result: PKD1 kinase inh, ROMK primary, Arbovirus anti)
COc1cc(/C=N\n2cnnc2)ccc1OCC(=O)Nc1ccc(C)cc1	none (no result: Mdm2 ligase inh, ROMK primary) | ROMK retest inactive
O=S(=O)(Nc1nc2ccccc2s1)c1ccc(Br)s1	ROMK primary -3.2 | ROMK retest 0.053
CC1(c2ccccc2)CC(C)(C)N(C(=O)C2CCCO2)c2ccccc21 (stereo unspecified)	ROMK primary -3.6 | ROMK retest 0.058
CC(=O)Nc1sc(N/N=C/c2ccc(O)cc2)nc1-c1ccc(C)cc1	none (no result: PKD1 kinase inh, ROMK primary, Arbovirus anti)
CC(=O)Cc1nsc(NC(=O)c2ccc(-c3cccc(Cl)c3)o2)n1	ROMK primary 4.3 | ROMK retest inactive
CCOC(=O)Cn1c(O)c(N=NC(=O)OC)c2ccccc21	none (no result: PKD1 kinase inh, ROMK primary, Arbovirus anti)
CCCCCc1cc(O)c2c(C)cc(=O)oc2c1	none (no result: ROMK primary) | ROMK retest 0.055
CCCCCCC1CCC(C(=O)N2CCOCC2)CC1 (stereo unspecified)	none
Cc1ccc(-n2nc(CN3CCOCC3)c(-c3ccccc3)c2N)c(C)c1	none (no result: ROMK primary)
CC(C)CCN(C)C1CCN(S(=O)(=O)c2cccc(C(F)(F)F)c2)CC1	ROMK primary -2.9 | ROMK retest inactive
O=[N+]([O-])c1ccc(CSc2nnc(Cc3ccccc3)n2-c2ccc(F)cc2)cc1	none
CC(C)(C)OC(=O)C(Cl)(C(=O)OC(C)(C)C)c1ccc2nnnn2n1	none | ROMK retest 0.064
O=[N+]([O-])c1cc(C(F)(F)F)ccc1NCCCCNS(=O)(=O)c1ccc(Cl)cc1	none
CCOC(=O)Cn1cc(/C=N/NC(=O)c2cc3ccccc3o2)c2ccccc21	none (no result: Mdm2 ligase inh, PKD1 kinase inh, ROMK primary, Arbovirus anti) | ROMK retest inactive
O=C1N/C(=C/c2ccc(N3CCOCC3)o2)C(=O)N1c1cccc(Cl)c1	ROMK primary -4.88 | ROMK retest 0.0387
N#CC1=C(N)C(C#N)(C#N)C(c2cccnc2)C2COCC=C12 (stereo unspecified)	ROMK primary -6.1 | ROMK retest 0.057
O=S(=O)(Nc1nc2ccccc2nc1Nc1ccc(N2CCOCC2)cc1)c1cc(Cl)ccc1Cl	none (no result: ROMK primary) | ROMK retest 0.057
COc1ccc(OC)c(-c2cc(-c3cccnc3)nc(N)c2C#N)c1	ROMK primary 3.5 (no result: PKD1 kinase inh, Arbovirus anti) | ROMK retest inactive
O=C(OCC(=O)N1CCc2ccccc2C1)c1cccc([N+](=O)[O-])c1	none (no result: ROMK primary)
COc1ccc(CC(=O)NNc2ncnc3c2cnn3Cc2ccccc2)cc1OC	none (no result: PKD1 kinase inh, ROMK primary, Arbovirus anti) | ROMK retest inactive
CCOC(=O)Cn1nc(-c2ccccc2)c2ccccc2c1=O	ROMK primary 4.1 (no result: KCC2 mod) | ROMK retest inactive
Cc1ccc(C)c(N2CCN(C(=O)Cc3cn(C)c4ccccc34)CC2)c1	none (no result: ROMK primary)
Cc1cc(C)n(NC(=S)NC2CCCCC2)c(=O)c1C#N	none (no result: KCC2 mod, PKD1 kinase inh, ROMK primary, Arbovirus anti)
COc1cc(/C=C2\C(=N)N3N=CSC3=NC2=O)cc(Br)c1OC(=O)c1ccco1	ROMK primary -10 | ROMK retest 0.032
COC(=O)c1ccc(C(=O)OC)c(-n2c(=O)c3ccccc3c3ccccc3c2=O)c1	none
CCN1CC=C2C(C#N)=C(N)C(C#N)(C#N)C(CCc3ccccc3)C2C1 (stereo unspecified)	none (no result: ROMK primary) | ROMK retest 0.057
CN(CCc1ccccn1)C(=O)CN(C)S(=O)(=O)c1ccc2c(c1)c(=O)n(C)c(=O)n2C	none (no result: ROMK primary)
COC(=O)CCC(=O)Nc1sc2c(c1C#N)CCCC2	ROMK primary 5.9 | ROMK retest inactive
COC(=O)C1=C(N)Oc2cc(C)n(CCN3CCOCC3)c(=O)c2C1c1cccnc1 (stereo unspecified)	none (no result: ROMK primary)
CCOC(=O)CCCOC(=O)c1ccc(S(=O)(=O)N(C)C)cc1	none (no result: ROMK primary) | ROMK retest inactive
c1ccc2c(N3CCCCCC3)nc(-c3ccncc3)nc2c1	ROMK primary -2.8 | ROMK retest inconclusive
O=C(CSc1nc(C2CC2)nc2ccccc12)NCc1ccc2c(c1)OCO2	none (no result: KCC2 mod)
O=C(Cn1c(C(=O)NCc2ccco2)cc2sccc21)c1ccccc1	none (no result: ROMK primary) | ROMK retest inactive
